Source: ChEMBL document CHEMBL1140177 (J Med Chem, 2008)

Assays:
[1] = test system: Human immunodeficiency virus 1; experiment: Antiviral activity against HIV1 with reverse transcriptase K103N mutant infected in human MT4 cells after 72 hrs in presence of 10% fetal bovine serum; type: functional; conditions: Human immunodeficiency virus 1, MT4, 72 h; read-out: CIC95
Method in brief: (§1)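 Mutant HIV-1 spread was assayed in MT-4 human T-lymphoid cells kept in RPMI 1640 with 10% FBS. CIC95 is the concentration that inhibits viral spread by >95%. Values are geometric means of two determinations, or mean with standard deviation where n > 3. Cytotoxicity was checked up to an assay limit of 8.3 µM.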

[2] = test system: Human immunodeficiency virus 1; experiment: Antiviral activity against wild type HIV1 infected in human MT4 cells after 72 hrs in presence of 10% fetal bovine serum; type: functional; conditions: Human immunodeficiency virus 1, MT4, 72 h; read-out: CIC95
Method in brief: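 MT-4 human T-lymphoid cells in RPMI 1640 with 10% FBS. CIC95 is the concentration that inhibits viral spread by >95%. Values are either geometric means of two determinations or given with standard deviations for n > 3 or n > 50.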

[3] = test system: Human immunodeficiency virus 1; experiment: Antiviral activity against HIV1 with reverse transcriptase Y181C mutant infected in human MT4 cells after 72 hrs in presence of 10% fetal bovine serum; type: functional; conditions: Human immunodeficiency virus 1, MT4, 72 h; read-out: CIC95; method in brief: as §1
[4] = test system: Human immunodeficiency virus 1; experiment: Antiviral activity against wild type HIV1 infected in human MT4 cells after 72 hrs in presence of 50% normal human serum; type: functional; conditions: Human immunodeficiency virus 1, MT4, 72 h; read-out: CIC95
Method in brief: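 MT-4 human T-lymphoid cells in RPMI 1640 with 50% NHS. CIC95 is the concentration that inhibits viral spread by >95%. Values are either geometric means of two determinations or given with standard deviations for n > 3 or n > 50.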

[5] = target: Human immunodeficiency virus type 1 reverse transcriptase (Human immunodeficiency virus 1, UniProt Q72547); experiment: Inhibition of wild type HIV1 RT polymerase by SPA
[6] = target: Human immunodeficiency virus type 1 reverse transcriptase (Human immunodeficiency virus 1, UniProt Q72547, K103N); experiment: Inhibition of HIV1 RT polymerase K103N mutant by SPA
[7] = target: Human immunodeficiency virus type 1 reverse transcriptase (Human immunodeficiency virus 1, UniProt Q72547, Y181C); experiment: Inhibition of HIV1 RT polymerase Y181C mutant by SPA

With `O=C1Nc2ccc(Cl)cc2[C@@](C#CC2CC2)(C(F)(F)F)O1` [EFAVIRENZ] the IC95 [1] was 245 nM, the IC95 [2] was 4.6 nM and the IC95 [3] was 87 nM. It also gave an IC95 [4] of 42 nM.
`N#Cc1cc(Cl)cc(Oc2cc(OCc3n[nH]c4cccnc34)ccc2Cl)c1` showed an IC50 [5] of 3.6 nM, an IC50 [6] of 40 nM and an IC95 [1] of 2770 nM. For the same compound, the IC50 [7] was 740 nM, the IC95 [2] was 307 nM and the IC95 [4] was 922 nM.
With `N#Cc1cc(Cl)cc(Oc2cc(OCc3n[nH]c4ccccc34)ccc2Cl)c1` the IC95 [1] was 33 nM, the IC95 [2] was 22.6 nM and the IC95 [3] was 102 nM. The IC95 [4] was 114 nM.
